Data on three compounds can be found in ChEMBL document CHEMBL3232914, “Ultrasound promoted one pot synthesis of novel fluorescent triazolyl spirocyclic oxindoles using DBU based task specific ionic liquids and their antimicrobial activity” (2014).

≈ marks a conversion by molar mass, not a printed value. Calls of active or inactive are those of the source. The calls are words filed in the database; no cut-off is given here.

Test [1] concerns Bacillus subtilis. As to the kind of experiment: Bactericidal activity against Bacillus subtilis MTCC 121 after 24 hrs. It is filed as functional. The note with it: MTCC 121, 24 h.
Test [2] concerns Pseudomonas aeruginosa. In words: microbe, parasite or virus in culture. Particulars: MTCC 741, 24 h, read-out: DIZ.
Test [3] deals with Bacillus subtilis. As to the kind of experiment: Antibacterial activity against Bacillus subtilis MTCC 121 assessed as growth inhibition at 4 mg/mL after 24 hrs by agar well diffusion method. It is filed as functional. Particulars: MTCC 121, 24 h, read-out: DIZ. In a few lines:
(§1)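 Agar wells 8 mm in diameter. The read-out is the diameter of the growth inhibition zone in mm, including the well, given as the mean of three replicates.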

The test system of test [4] is Staphylococcus aureus. As to the kind of experiment: Antibacterial activity against Staphylococcus aureus MTCC 96 assessed as growth inhibition at 4 mg/mL after 24 hrs by agar well diffusion method. It counts as functional. Particulars: MTCC 96, 24 h, read-out: DIZ. In a few lines:
as §1

The test system of test [5] is Bacillus subtilis. As to the kind of experiment: Antibacterial activity against Bacillus subtilis MTCC 121 assessed as growth inhibition after 24 hrs by macrodilution tube method. It is filed as functional. The note with it: MTCC 121, 24 h.
Test [6] concerns Staphylococcus aureus. As to the kind of experiment: Bactericidal activity against Staphylococcus aureus MTCC 96 after 24 hrs. It counts as functional. The note with it: MTCC 96, 24 h.
The test system of test [7] is Pseudomonas aeruginosa. The note with it: MTCC 741, 4 mg/mL.
Test [8] relates to Saccharomyces cerevisiae. As to the kind of experiment: Antifungal activity against Saccharomyces cerevisiae MTCC 170 assessed as growth inhibition at 4 mg/mL after 24 hrs by agar well diffusion method. Particulars: MTCC 170, 24 h, read-out: DIZ. It is filed as functional. In a few lines:
as §1

In test [9] the test system is Candida albicans. As to the kind of experiment: Antifungal activity against Candida albicans MTCC 227 assessed as growth inhibition by macrodilution tube method. It is filed as functional. In a few lines: (§2)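 The MIC against the yeasts was determined with amphotericin-B as the reference standard drug.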
The next test relates to Escherichia coli. As to the kind of experiment: Antibacterial activity against Escherichia coli MTCC 1652 assessed as growth inhibition at 4 mg/mL after 24 hrs by agar well diffusion method. It is filed as functional, organism-based. Put shortly:
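Agar well diffusion with 8 mm wells. The inhibition zone diameter is reported in mm, with the well diameter included. Values are means of three replicates.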

In test [10] the test system is Staphylococcus aureus. As to the kind of experiment: Antibacterial activity against Staphylococcus aureus MTCC 96 assessed as growth inhibition after 24 hrs by macrodilution tube method. It is filed as functional. The note with it: MTCC 96, 24 h.
Test [11] relates to Saccharomyces cerevisiae. As to the kind of experiment: Antifungal activity against Saccharomyces cerevisiae MTCC 170 assessed as growth inhibition by macrodilution tube method. It is filed as functional. In a few lines:
as §2

The subject of test [12] is Candida albicans. As to the kind of experiment: Antifungal activity against Candida albicans MTCC 227 assessed as growth inhibition at 4 mg/mL after 24 hrs by agar well diffusion method. It counts as functional. The note with it: MTCC 227, 24 h, read-out: DIZ. Put shortly: as §1

Turning to `O=C(O)c1cn(C2CC2)c2cc(N3CCNCC3)c(F)cc2c1=O` [CIPROFLOXACIN], the MBC with Bacillus subtilis [1] and with Staphylococcus aureus [6] was 6.25 µg/mL (≈ 18.9 µM) each time. Also, the zone of inhibition at 4000 µg/mL in the test with Pseudomonas aeruginosa [2] was 22 mm; in the test on Bacillus subtilis [3], 24 mm; with Staphylococcus aureus [4], 26.6 mm. For the same compound, the MIC with Bacillus subtilis [5] worked out at 6.25 µg/mL (≈ 18.9 µM).
On to `N#CC1=C(N)OC2=C(C(=O)CCC2)C12C(=O)N(Cc1cn(-c3ccc(Br)cc3)nn1)c1ccccc12` (stereo not given), for which, in the test with Pseudomonas aeruginosa [7], the DIZ entry was “inactive”. Also, the zone of inhibition at 4000 µg/mL with Saccharomyces cerevisiae [8] is 14.3 mm; in the test with Bacillus subtilis [3], 20.3 mm; in the test with Staphylococcus aureus [4], 18.6 mm; in the test on Candida albicans [12], 12.6 mm. In addition, the MBC against Bacillus subtilis [1] is 128 µg/mL (≈ 236 µM); with Staphylococcus aureus [6], 64 µg/mL (≈ 118 µM). Also, the MIC turned out to be 512 µg/mL (≈ 942 µM) in the test on Candida albicans [9], 64 µg/mL (≈ 118 µM) in the test with Staphylococcus aureus [10], 256 µg/mL (≈ 471 µM) in the test on Saccharomyces cerevisiae [11] and 32 µg/mL (≈ 58.9 µM) in the test on Bacillus subtilis [5]. The “diameter of the inhibition zone (DIZ)” value in the test on Escherichia coli is “inactive”.
With `Cc1ccc(-n2cc(CN3C(=O)C4(C(C#N)=C(N)Oc5c4c(=O)n(C)c(=O)n5C)c4ccccc43)nn2)cc1` (stereo not given), in the test with Pseudomonas aeruginosa [7], the DIZ entry was “inactive”. Besides, the zone of inhibition at 4000 µg/mL in the test with Saccharomyces cerevisiae [8] came out at 14.3 mm; in the test on Bacillus subtilis [3] it was 16.3 mm; with Staphylococcus aureus [4], 14.3 mm; in the test on Candida albicans [12] it was 12.3 mm. The MBC in the test on Bacillus subtilis [1] was 128 µg/mL (≈ 245 µM); in the test with Staphylococcus aureus [6] it was 256 µg/mL (≈ 490 µM). In addition, the MIC stood at 512 µg/mL (≈ 980 µM) with Candida albicans [9], 128 µg/mL (≈ 245 µM) with Staphylococcus aureus [10], 256 µg/mL (≈ 490 µM) with Saccharomyces cerevisiae [11] and 128 µg/mL (≈ 245 µM) with Bacillus subtilis [5]. Further, in the test with Escherichia coli, the “diameter of the inhibition zone (DIZ)” value was “inactive”.
